# CHRM4 antagonist = blocks acetylcholine activation of human M4 receptor. CHO-hM4 cells, ACh EC80, Fluo-8 calcium fluorescence. inhibition, % at 3 µM. 0.73% of 360,000 active. AID 624125;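 active = inhibition above its plate's cutoff, the mean inhibition of sample wells plus 3 SD, cut at about 27% in these data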
# CHRM5 antagonist = blocks acetylcholine activation of human M5 receptor | CHO-hM5 cells, Fluo-8 calcium fluorescence, ACh EC80 | P08912 | 0.59% of 360,000 active | inhibition, % at 3 µM;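 active = inhibition above a per-plate cutoff, the mean of that plate's test compounds plus 3 SD, cut at about 27% in these data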
# Target sequence (P08912 whole entry, looked up): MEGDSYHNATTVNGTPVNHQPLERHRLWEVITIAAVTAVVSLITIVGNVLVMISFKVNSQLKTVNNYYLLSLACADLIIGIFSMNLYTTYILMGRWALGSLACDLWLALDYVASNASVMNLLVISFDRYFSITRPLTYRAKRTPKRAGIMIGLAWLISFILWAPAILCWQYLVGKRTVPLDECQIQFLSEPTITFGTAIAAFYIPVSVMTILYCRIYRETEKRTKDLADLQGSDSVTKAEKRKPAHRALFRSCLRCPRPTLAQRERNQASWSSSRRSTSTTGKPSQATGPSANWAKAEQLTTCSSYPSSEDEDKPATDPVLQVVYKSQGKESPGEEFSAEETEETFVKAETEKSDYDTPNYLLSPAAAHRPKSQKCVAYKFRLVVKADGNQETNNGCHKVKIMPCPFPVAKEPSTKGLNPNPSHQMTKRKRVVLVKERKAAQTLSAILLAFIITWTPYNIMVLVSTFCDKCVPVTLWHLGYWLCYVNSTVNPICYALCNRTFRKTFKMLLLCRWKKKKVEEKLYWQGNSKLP
# CHRM4 agonist = agonists of human muscarinic M4 receptor (CHRM4). CHO-K1 hM4/Gqi5, Fluo-8 calcium fluorescence; vehicle 0%, full acetylcholine response 100%. 0.14% of 360,000 active. activation, % at 3 µM. P08173. AID 624127;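 active = activation above the run mean over all test wells plus 3 SD, cut at about 32% in these data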;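 note: peak over basal fluorescence ratio per well then scaled between controls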
# M5 PAM = potentiates acetylcholine response at human M5 receptor. 0.3% of 360,000 active. AID 624038. CHO-K1 hM5, Fluo-8 calcium, ACh EC20 PAM; 0% = ACh EC20, 100% = ACh EC100. P08912. activation, % at 3 µM;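 active = activation above the run cutoff, the mean activation of all test compounds plus 3 SD, cut at about 18% in these data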
#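 Assay system – human M5 receptor in CHO-K1 cells · Read-out – % activation, ACh-normalized · Technique – Fluo-8 calcium fluorescence · Dosing – single-point, 3 µM nominal · Incubation – Fluo-8 loading 80 min at 37 °C plus 30 min room temperature · Repeats – singlicate, one well per test compound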
# M4 PAM = potentiates acetylcholine response at human M4 receptor; P08173; CHO-K1 hM4/Gqi5, Fluo-8 calcium fluorescence, ACh EC20; 0% = ACh EC20, 100% = maximal ACh; activation, % at 3 µM; 0.4% of 360,000 active;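 active = activation above its plate's cutoff, the mean activation of sample wells plus 3 SD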
# CHRM5 agonist = CHRM5 agonism in calcium assay. P08912. 0.19% of 360,000 active. CHO-K1 hM5 cells, Fluo-8 calcium fluorescence; 0% DMSO wells, 100% maximal acetylcholine response. activation, % at 3 µM;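 active = activation above the run's mean over test compounds plus 3 SD, cut at about 23% in these data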;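 note: signal is peak over basal fluorescence ratio across the kinetic read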
# Hits are given with their value; – = inactive. Compounds with a hit are over-represented: about 1.8% of the library has one in this group of screens.
SMILES,CHRM4 antagonist,CHRM5 antagonist,CHRM4 agonist,M5 PAM,M4 PAM,CHRM5 agonist
COc1ccc(Oc2c(OC)cc([N+](=O)[O-])c3ncccc23)cc1,–,–,–,–,–,–
NC(=O)c1ccc(-c2ccc(N3C(c4ccsc4)=Cc4ccc(F)cc4C3CC(=O)c3ccco3)cc2)cc1 (configuration not stated),–,–,–,–,–,–
COc1ccc(Oc2nc3c(c(=O)n(C)c(=O)n3C)n2Cc2ccccc2)cc1,–,–,–,–,30,–
CCOC(=O)CNC1CC(=O)N(c2ccc(Br)cc2)C1=O (configuration not stated),–,–,–,21,–,–
CN1C(=O)c2ccc(C(=O)NCc3ccco3)cc2C1=O,–,–,–,–,–,–
CN1C(=O)/C(=C/c2ccc(OCc3ccc(F)cc3)cc2)N(C)C1=S,–,–,–,–,–,–
COc1cccc(C(=O)NC2CC(C)(C)Cc3c2cnn3-c2cccc(F)c2)c1OC (configuration not stated),–,28,–,–,–,–
Cc1ccc(S(=O)(=O)Nc2cccc3ncccc23)cc1,–,–,–,–,–,–
CC(=O)c1c(C)[nH]c(C(=O)COc2cc(C)ccc2C(C)C)c1C,39,41,–,–,–,–
CN(C)CCOC1c2ccccc2CCc2ccc3ccccc3c21 (configuration not stated),–,33,–,–,–,–
CCC(=O)N1CCCc2cc(S(=O)(=O)N3CCN(c4ccccn4)CC3)ccc21,–,–,–,33,–,–
CCCCCCc1nc2ccccc2c(=O)n1N,–,–,–,–,–,–
COC(=O)[C@@]12C[C@@H](CC(=O)N3CCC(c4ccccc4)CC3)C(=O)N(Cc3cccc4ccccc34)C1=CCC(C)(C)C2,–,–,–,–,–,–
Cc1ccc(S(=O)(=O)N2[C@H](CC(=O)c3cccs3)OC[C@@H]2C)cc1,–,–,–,–,–,–
O=C1CSC(=S)N1c1ccc(F)c(Cl)c1,–,33,–,–,–,–
O=C(c1ccc(OC2CCN(CCCc3ccccc3)CC2)cc1)N1CCCC1,30,–,–,–,–,–
CC(C)CNc1nc(N)c([N+](=O)[O-])c(NCC2CCCO2)n1 (configuration not stated),–,–,–,–,35,–
COC(=O)C[C@H]1C=C[C@H](NC(=O)Nc2ccccc2F)[C@@H](CO)O1,–,–,–,–,–,–
CCOc1ccc(N2C(=O)CSC2=S)cc1,–,–,–,18,–,–
CCCNC(=O)C1(C)CCN(C(=O)Cc2ccc3ccccc3c2)C1 (configuration not stated),–,–,–,–,–,–
c1ccc(-c2nnc(-c3ccccc3)o2)cc1,–,–,–,–,–,–
Cc1ccccc1OCCNCC(C)O (configuration not stated),–,–,–,28,–,–
CC1=[N+](C)N(c2ccccc2)C(=O)C1N=C/C=C/c1ccccc1 (configuration not stated),58,–,–,–,–,–
Cc1cccc(CS(=O)(=O)c2nnc([C@H](Cc3ccccc3)NC(=O)OC(C)(C)C)o2)c1,67,–,–,–,–,–
CC1(C(=O)NS(=O)(=O)Cc2ccccc2C(F)(F)F)CCN1C(=O)Cc1cccs1 (configuration not stated),–,–,–,–,–,–
SMILES,CHRM4 antagonist,CHRM5 antagonist,CHRM4 agonist,M5 PAM,M4 PAM,CHRM5 agonist
CC1(C)Cc2c(ccc3ccccc23)C2=C(C(=O)N3CCCC3)C(=O)C(=O)N21,–,–,–,–,18,–
CN(C)S(=O)(=O)c1cccc(NC(=O)c2ccccc2OCc2ccc(F)cc2)c1,–,–,–,–,–,–
Cc1c(C)c2ccc(OCC(=O)NCCc3c[nH]c4ccccc34)cc2oc1=O,–,–,–,–,–,–
Nc1sccc1C(=O)NCc1ccccc1,–,–,–,–,–,–
CSc1ccc2c(c1)C(N1CCN(C)CC1)Cc1ccc(F)cc1S2 (configuration not stated),43,29,–,–,–,–
CCC(=O)OCCNc1cc(Sc2nc3ccccc3[nH]2)c2nonc2c1[N+](=O)[O-],54.2,–,–,–,–,–

# Screening data: PubChem BioAssay, The Scripps Research Institute Molecular Screening Center
